From PubChem
TRPC4 act: activators of mouse TRPC4 channel. Q9QUQ5. HEK293 TRPC4beta/mu-opioid, Fluo4 calcium fluorescence; hits give high values. B-score at 10 µM. actives 0.49% (n = 310,000). AID 2237;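 active = B-score above 5 SD of library B-scores, and initial fluorescence ratio not above library mean plus 5 SD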;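 note: positive B-score marks a calcium rise read as TRPC4 activation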
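Assay system – TRPC4beta and mu-opioid receptor HEK293 stable cells · Measured by – Fluo4 fluorescence, kinetic · Schedule – dye loading 45 min room temperature, 110 s kinetic read · Read-out – B-scored integrated calcium fluorescence ratio · Controls – buffer and maximal DAMGO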
TRPC4 PAM: allosterically enhances the mouse TRPC4 cation channel; B-score at 10 µM; actives 0.42% (n = 310,000); Q9QUQ5; HEK293 TRPC4beta/mu-opioid, DAMGO EC20, Fluo-4 Ca2+ flux; hits give high values;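 active = B-score of calcium response area above 5 SD of library B-scores, with initial fluorescence ratio within 5 SD of library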;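 note: B-score of integrated fluorescence ratio over time as area under calcium response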
TRPC6 inh: inhibitors of mouse TRPC6 channel; HEK293-TRPC6, membrane potential dye, ACh-evoked depolarization; hits give low values; AID 2553; B-score at 10 µM; Q61143; actives 1.1% (n = 310,000);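 active = B-score under library mean minus 3 SD, initial fluorescence not abnormally high, positive integrated signal ratio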;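 note: B-score derived from integrated fluorescence ratio over the kinetic read; more negative B-score means stronger inhibition of depolarization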
TRPC4 inh: blocks the mouse TRPC4 cation channel; Q9QUQ5; HEK293 TRPC4beta/mu-opioid, DAMGO-evoked Fluo4 calcium flux; hits give low values; B-score at 10 µM; actives 0.39% (n = 300,000);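 active = B-score over 3 SD under the library average, no early fluorescence shift, positive overall ratio signal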
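test system = HEK293 cells with stable TRPC4beta plus mu-opioid receptor expression | detection = Fluo4 Ca2+ flux fluorescence | read-out = integrated fluorescence ratio relative to baseline, converted to per-well B score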
TRPC6 act: mouse TRPC6 channel activation; HEK293-TRPC6 membrane potential dye fluorescence; hits give high values; B-score at 10 µM; actives 0.13% (n = 310,000); AID 2550; Q61143;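 active = B-score of the integrated fluorescence ratio above library mean plus 3 SD, and starting fluorescence ratio within library mean plus 5 SD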;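 note: higher score means more depolarization so channel activation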
* = called active by the depositor; i = inactive. Compounds with a hit are over-represented: about 2.3% of the library has one in this group of screens.

SMILES	TRPC4 act	TRPC4 PAM	TRPC6 inh	TRPC4 inh	TRPC6 act
C=CCc1ccccc1OCC(O)CN1CCN(c2ccccc2OC)CC1 (stereo not given)	i	i	i	-6*	i
CCC(C)NS(=O)(=O)c1ccc(NC(=O)C2CCN(C(=O)c3ccco3)CC2)cc1 (stereo not given)	i	i	i	i	i
COc1ccc(CN2CCCC(C(=O)c3cccc(C(F)(F)F)c3)C2)cc1O (stereo not given)	62*	i	i	-8*	i
COc1ccc(/C=C\c2cc(OC)c(OC)cc2CC[N+](C)(C)C)cc1OC	i	i	-7.7*	i	i
CCCCNC(=O)CCC(=O)Nc1ccc2nc(N3CCCCC3)cc(C)c2c1	i	i	i	i	i
COc1ccc2c(c1OC)C(=O)OC2C1c2c(cc3c(c2OC)OCO3)CCN1C (stereo not given)	i	i	i	i	i
N#CCOC(=O)C1c2ccccc2Oc2ccccc21	i	i	i	i	i
CCc1cc(Cl)c(OC)c(C(=O)NC[C@@H]2CCCN2CC)c1O	70*	i	i	i	i
CCCn1c(SCC(=O)NC(=O)Nc2ccc(C)cc2C)n[nH]c1=O	i	12*	i	i	i
Cc1ccc(C(=O)NNC(=O)c2cccc(C)c2)cc1	i	i	i	i	i
COC(=O)c1cc2c(=O)c3ccccc3oc2nc1C	i	i	i	i	i
N#C/C(N)=C(/C#N)N=Cc1cccc(Cl)c1	i	11*	i	i	i
Cc1cccc2cc3c(nc12)-c1ccccc1C3=O	i	i	i	i	i
Cc1cccc2nc(CSc3ccc(Cl)cc3)cn12	i	i	i	-8*	i
CC(C)[C@H](Nc1nc(-c2ccccc2)nc2c1oc1ccccc12)C(=O)O	i	i	i	i	i
CCONc1ncnc2nonc12	i	i	i	i	i
Cc1occc1C(=O)NNC(=S)NC(=O)COc1ccc(Cl)cc1Cl	87*	i	i	i	i
COC(=O)C(Cc1ccccc1)NC(=O)c1cccc(S(=O)(=O)N(C)C)c1 (stereo not given)	i	i	i	i	i
COc1ccc(C2CCCN2CC(O)COc2ccccc2C(C)C)cc1 (stereo not given)	i	i	i	i	i
c1ccc(Nc2nc(N3CCNCC3)nc(N3CCOCC3)n2)cc1	65*	i	i	i	i
CN(CC(=O)Nc1c(Cl)cccc1Cl)C(=O)Cc1ccc2c(c1)CCC2	i	i	i	i	i
CCCCN(CC)CCCNC(=O)c1ccc(CS(=O)(=O)c2c(Cl)cccc2Cl)o1	62*	i	i	i	i
CN(C)C(CNC(=O)c1ccc(Br)cc1)c1ccco1 (stereo not given)	63*	i	i	i	i
COc1ccc(C(=O)O)cc1S(=O)(=O)N1CCSCC1	i	i	i	i	i
CC1CCCN(C(=O)Cn2nnc(-c3ccccc3F)n2)C1 (stereo not given)	i	i	i	i	i
SMILES	TRPC4 act	TRPC4 PAM	TRPC6 inh	TRPC4 inh	TRPC6 act
Cc1ccc(C)c(N(CC(=O)NC2CCCC2)C(=O)c2oc(C(C)(C)C)cc2C)c1	i	i	i	i	i
Cc1cccc(NC(=O)c2cc(-c3cccnc3)nc3c(C)cccc23)n1	i	i	i	i	i
Cc1c(C(=O)Nc2ccc(F)cc2)sc2ncn(CC(=O)N3CCCCC3)c(=O)c12	i	i	i	i	i
COc1ccc(OC)c(Nc2c3c(nc4ccccc24)CCC3)c1	i	i	i	-5*	i
Cc1ccc(CC(CC(=O)O)C(=O)NCC23CC4CC(CC(C4)C2)C3)cc1 (stereo not given)	i	14*	i	i	i
COc1ccccc1N1CCN(C2CCCN(C(=O)CN3CCCCC3=O)C2)CC1 (stereo not given)	i	i	i	i	i
O=C(CN1C(=O)/C(=C/c2cccc(Br)c2)SC1=S)N1CCCC1	i	i	i	i	i
